Results published in ChEMBL document CHEMBL1122117, “Pyridazinones. 1. Synthesis and antisecretory and antiulcer activities of thio amide derivatives” (1982).

Key:
Rattus norvegicus [1] = assay: Effective dose required for gastric antisecretory activity in the pylorus-ligated rat after intraduodenal administration.; type: functional; conditions: Stomach
Outline: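 Pylorus ligated under ether in fasted rats, six per group. Test agents were given intraduodenally at several dose levels in 1% carboxymethylcellulose, with a vehicle control group. After 7 h the gastric juice volume was measured and titrated with 0.1 N NaOH to pH 3.0 for free acid, as hourly output per rat. ED50 was calculated.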

Rattus norvegicus [2] = assay: Inhibition of gastric antisecretory activity in the pylorus-ligated rat at a dose of 100 mg/kg administered intraduodenally; type: functional; conditions: Stomach, route intraduodenal
Outline: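 Shay pylorus-ligated rats, fasted, six per group, ligated under ether. A single intraduodenal dose of 100 mg/kg was given in 1% carboxymethylcellulose, against a vehicle control. The stomach was removed 7 h later, juice volume measured, and free acid titrated with 0.1 N NaOH to pH 3.0 as hourly output. Results are given as percent inhibition versus control.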

Rattus norvegicus [3] = assay: Antiulcer activity as dose required to inhibit 50% gastric juice secretions in male Wistar rats after intraduodenally administration.; type: functional; conditions: intraduodenal
Rattus norvegicus [4] = assay: Antiulcer activity in male Donry rat for 50% inhibition of aspirin induced gastric lesions after intraduodenal administration.; type: functional; conditions: Stomach
Outline: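 Aspirin ulcer model. Male Donryu rats of 200–220 g were food-deprived 24 h, ten per group, pylorus-ligated, then dosed intraduodenally. Ten min later they received oral aspirin 100 mg/kg in 1% carboxymethylcellulose. At 7 h the summed lengths of glandular lesions gave the ulcer index (mm). ED50 by Litchfield–Wilcoxon.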

Rattus norvegicus [5] = assay: Antiulcer activity in male Wistar rats for 50% inhibition of stress induced gastric lesions after peroral administration.; type: functional; conditions: Stomach, po
Outline: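 Stress ulcer model. Male Wistar rats of 200–220 g, ten per group, were dosed orally, then immobilized in a stress cage and immersed in a water bath. The stomach was removed 7 h later and summed lesion lengths gave the ulcer index (mm). ED50 by Litchfield–Wilcoxon.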

Rattus norvegicus [6] = species: Rattus norvegicus; assay: animal or person; conditions: Stomach, intraduodenal
Rattus norvegicus [7] = species: Rattus norvegicus; assay: animal or person; conditions: Stomach, intraduodenal; remark: listed apart in the source

SMILES | ED50 (Rattus norvegicus [1]) [mg/kg] | inhibition in vivo at 100 mg/kg (Rattus norvegicus [2]) [%] | further results
Cc1ccc(=S)n(CCC(=N)S)n1 | 100 | 48.5 | 
N=C(S)Cn1nc(-c2ccccc2)ccc1=O |  | 5.5 | 
N=C(S)CCn1nc(-c2ccc(Cl)c(Cl)c2)ccc1=O | 78.1 | 55.8 | 
N=C(S)CCn1nc(-c2ccc(Cl)cc2)ccc1=O | > 100 | 42.5 | 
CNC(=O)CCn1nc(-c2ccccc2)ccc1=O |  | 3.5 | 
CC(CC(=N)S)N1N=C(c2ccccc2)CCC1=O (centres undefined) |  | 9.2 | 
CC(Cn1ncccc1=S)C(=N)S (centres undefined) |  | -1 | 
C/N=C(\S)CC(C)n1ncccc1=O (centres undefined) | > 100 | 42.7 | 
N=C(S)CCCCCCn1nc(-c2ccccc2)ccc1=O | > 100 | 33.9 | 
C/N=C(/S)CCCCCn1nc(-c2ccccc2)ccc1=O | 25.2 | 92.3 | ED50 (Rattus norvegicus [3]): 15 mg/kg; ED50 (Rattus norvegicus [4]): 45.5 mg/kg; ED50 (Rattus norvegicus [5]): 18.3 mg/kg
Cc1ccc(=O)n(CCCC(=N)S)n1 | > 100 | 36.3 | 
N#CCCn1nc(-c2ccccc2)ccc1=O |  | 10.1 | 
Cc1ccc(=O)n(CCCCCCC(=N)S)n1 | > 100 | 29.5 | 
CC1=NN(CCC(=N)S)C(=O)CC1 | > 100 | 34.8 | 
N=C(S)CCN1N=C(c2ccc(Cl)c(Cl)c2)CCC1=O | > 100 | 47.2 | 
O=c1ccc(-c2ccccc2)nn1CCC(=S)N1CCCC1 | > 100 | 38.2 | 
CC(Cn1ncccc1=O)C(=N)S (centres undefined) | > 100 | 40.3 | 

SMILES | ED50 (Rattus norvegicus [1]) [mg/kg] | inhibition in vivo at 100 mg/kg (Rattus norvegicus [2]) [%] | further results
N=C(S)CCN1N=C(c2ccc(Cl)cc2)CCC1=O | > 100 | 43.1 | 
Cc1ccc(=O)n(CCC(N)=O)n1 |  | -2.9 | 
Cc1ccc(=O)n(CCC(=N)S)n1 | 43.2 | 73.9 | ED50 (Rattus norvegicus [3]): 51.3 mg/kg; ED50 (Rattus norvegicus [4]): > 100 mg/kg; ED50 (Rattus norvegicus [5]): > 50 mg/kg
N=C(S)CCCCn1nc(-c2ccccc2)ccc1=O | > 100 | 33.8 | 
Cc1ccc(=O)n(CCCCCC(=N)S)n1 | > 100 | 36.6 | 
C/N=C(\S)CCn1ncccc1=O | > 100 | 30.7 | 
CCOC(=O)CCn1nc(-c2ccccc2)ccc1=O |  | 6.3 | 
COc1ccc(-c2ccc(=O)n(CCC(=N)S)n2)cc1 | > 100 | 20.7 | 
N=C(S)CCn1ncc2ccccc2c1=O | 90.1 | 58.3 | 
CC(CC(=N)S)n1nc(-c2ccccc2)ccc1=O (centres undefined) |  | 15.5 | 
Cc1ccc(=O)n(CC(C)C(=N)S)n1 (centres undefined) | > 100 | 30.2 | 
CN(C)C(=S)CCn1nc(-c2ccccc2)ccc1=O |  | 46 | 
N=C(S)CCn1nc(-c2cccs2)ccc1=O | 100 | 50.2 | 
O=c1cccnn1CCC(=S)N1CCCC1 | > 100 | 29.7 | 
C/N=C(\S)CCn1nc(-c2ccccc2)ccc1=O | 58.5 | 68.2 | ED50 (Rattus norvegicus [3]): 50.1 mg/kg; ED50 (Rattus norvegicus [4]): 66.3 mg/kg; ED50 (Rattus norvegicus [5]): 28.3 mg/kg
CN1[C@@H]2CC[C@H]1C[C@@H](OC(=O)C(CO)c1ccccc1)C2.O=S(=O)(O)O (some centres undefined) [ATROPINE SULFATE] |  |  | ED50 (Rattus norvegicus [4]): 4.5 mg/kg; ED50 (Rattus norvegicus [6]): 1.1 mg/kg; ED50 (Rattus norvegicus [7]): 0.9 mg/kg
CN/C(=N\CCSCc1nc[nH]c1C)NC#N [CIMETIDINE] |  |  | ED50 (Rattus norvegicus [5]): 43.2 mg/kg; ED50 (Rattus norvegicus [6]): > 100 mg/kg
